CAL PDZ FP-1: human CAL PDZ-peptide interaction inhibition | purified CAL PDZ, TMR-peptide fluorescence polarization, 1 h | inhibition, % at 20 µM | 0.02% of 330,000 active | AID 504414;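 active means highest replicate inhibition of at least 40%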
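Control set: unlabelled peptide and DMSO controls / Material: purified CerCALP PDZ construct / Timing: 1 h incubation at room temperature before polarization reading / Doses: 20 µM, one dose / Detection: fluorescence polarization (mP)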
SR-BI HDL uptake: blocks mouse SR-BI lipid uptake from DiI-HDL. Q61009. ldlA[mSR-BI] CHO cells, DiI-HDL uptake fluorescence, 3 h. inhibition, % at 12.5 µM. 0.96% of 320,000 active;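 active means mean replicate inhibition of at least 70% and a set share of replicates each scoring 70 or more; inconclusive means meets just one of the two criteria; inactive means fails both criteria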
SR-BI uptake up: activators of SR-BI mediated HDL lipid uptake | CHO ldlA[mSR-BI] cells, DiI-HDL uptake fluorescence, 3 h; 100 = double the neutral-control signal | activation, % at 12.5 µM | 0.096% of 320,000 active | AID 504775;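 active means mean replicate activation of at least 60% and every replicate at or above 60%; inconclusive means mean or all-replicate condition met, but not both; inactive means mean below 60% and not all replicates reaching 60%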
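Test system: SR-BI-overexpressing, LDLR-lacking CHO cells; Also added: labelled HDL, 10 µg/mL; Measured by: bottom-read cell fluorescence after medium removal, ex 550/em 595 nm; Timing: 3 h uptake period with compound, 37 °C; Buffer or medium: F12, 0.5% BSA, 25 mM HEPES; Doses: single compound concentration, delivered by pin transfer.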
dFosB act-1: activators of mouse delta FosB homodimer. purified delta FosB, TAMRA-CDK5 oligo fluorescence polarization; percent of positive-control signal above neutral wells. 0.99% of 340,000 active. AID 493131. activation, % at 25 µM. P13346;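 active means mean activation above about 17%, with every replicate also reaching it, limit read from the data, passing the limit was not always enough; inconclusive means only one of the two conditions met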
Target sequence (P13346 whole entry, looked up): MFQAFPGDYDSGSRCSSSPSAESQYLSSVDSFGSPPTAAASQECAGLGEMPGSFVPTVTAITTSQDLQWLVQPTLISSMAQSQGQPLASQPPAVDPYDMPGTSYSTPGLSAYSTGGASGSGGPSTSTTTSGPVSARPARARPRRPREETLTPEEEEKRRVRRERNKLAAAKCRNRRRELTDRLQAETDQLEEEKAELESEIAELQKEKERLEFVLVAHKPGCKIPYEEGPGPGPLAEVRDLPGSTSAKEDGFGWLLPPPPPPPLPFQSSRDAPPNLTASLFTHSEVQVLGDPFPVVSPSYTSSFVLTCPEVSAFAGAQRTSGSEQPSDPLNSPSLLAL
CAL PDZ FP-2: inhibitors of human CAL PDZ peptide binding | Q9HD26 | purified CAL PDZ, TMR-peptide fluorescence polarization, 1 h | inhibition, % at 24.9 µM | 0.92% of 300,000 active | AID 602252;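 active means mean inhibition of at least 30% with at least half of replicates also reaching 30%; inconclusive means no clear call, values can overlap the other calls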
dFosB act-2: delta FosB (mouse) homodimer activation. activation, % at 24.9 µM. shares compounds with dFosB act-1. purified delta FosB, TAMRA-CDK5 oligo fluorescence polarization; normalised: neutral wells 0, positive control 100. 2,400 tested, under 10 active;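 active means highest replicate activation at or above 34% and every replicate reaching that threshold; inconclusive means meets only one of the two criteria; inactive means meets neither criterion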;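 further: higher polarization means more probe DNA bound by delta FosB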
Of the large screens only hits and unclear results are named; the others gave an inactive call (follow-up assays come after a bar, where shown). Only some compounds are listed: those with a hit (about 2.8% of all), similar ones and a draw of the others.

Cc1ccc(C)c(N(C(=O)Cn2nnc(-c3cccs3)n2)C(C(=O)NC2CCCC2)c2ccncc2)c1 (stereo not drawn)	none
Cc1ccc(S(=O)(=O)N2CCN(C(=O)COC(=O)COc3cccc4c3OC(C)(C)C4)CC2)cc1	none (no result: CAL PDZ FP-2)
CC(=O)Nc1cccc(NC(=O)CSc2nnc3ccccn23)c1	none
Nc1nc(Nc2cccc(Cl)c2)nc(NCCO)c1[N+](=O)[O-]	none (no result: CAL PDZ FP-2)
O=C(Nc1ccc(S(=O)(=O)Nc2ncccn2)cc1)C(F)(F)F	none
COc1cc2c(cc1O)CCN(C(=O)CSc1nncn1C)[C@@H]2C	none
CCCCn1c(CN2C(=O)c3ccccc3C2=O)nc2ccccc2c1=O	dFosB act-1 29.6 | dFosB act-2 inactive
COC(=O)c1ccc(C)c(NC(=O)CCn2[nH]c(=O)ccc2=O)c1	none
Cc1cc(N2CCCC2)nc2ccc(NC(=S)NCCCN3CCC(C)CC3)cc12	dFosB act-1 46 | dFosB act-2 inactive
CC1CCC(NC(=O)C2CC(=O)N(c3ccc(Cl)cc3)C2)CC1 (stereo not drawn)	none (no result: SR-BI uptake up)
COc1ccc([N+](=O)[O-])cc1Nc1ncnc2ccccc12	dFosB act-1 38 | dFosB act-2 inactive
CCC(=O)Nc1ccc(C(=O)CSc2nnc(-c3ccc(NS(=O)(=O)CC)cc3)o2)cc1OC	dFosB act-1 20 | dFosB act-2 inactive
COc1cc(OC)cc(C(=O)Nc2ccccc2-c2nnn(CC(=O)Nc3cc(C)on3)n2)c1	dFosB act-1 95 (no result: SR-BI HDL uptake, SR-BI uptake up) | dFosB act-2 inactive
Cc1ccc2nc(C)cc(Nc3ccc([N+](=O)[O-])cc3)c2c1	dFosB act-1 63.4 | dFosB act-2 inactive
CCc1ccc(NC(=O)CCCNC(=O)Cn2cnc3sc(C)c(C)c3c2=O)cc1	dFosB act-1 32 (no result: SR-BI HDL uptake, SR-BI uptake up, CAL PDZ FP-2) | dFosB act-2 inactive
CCN(CC)S(=O)(=O)c1ccc(-c2nnc(SCC(=O)Nc3ccc(OC)cc3)o2)cc1	dFosB act-1 107 (no result: SR-BI HDL uptake, SR-BI uptake up) | dFosB act-2 inactive
COc1ccc(NC(=O)CSc2nnc(NC(=O)c3ccco3)s2)cc1	none
Cc1cc(=O)n2nc(N3CCCC(C(=O)NCc4ccccc4Cl)C3)sc2n1 (stereo not drawn)	none
CCc1cc2cc3c(cc2nc1SCC(=O)Nc1cc(C)on1)OCO3	dFosB act-1 49 | dFosB act-2 inactive
CCOc1ccc(NC(=O)Cn2nnc(-c3ccccc3NC(=O)C3CC3)n2)cc1	dFosB act-1 60 | dFosB act-2 inactive
CC(=O)n1cc(/C=N/NC(=O)c2ccccc2O)c2ccccc21	dFosB act-1 29 | dFosB act-2 inactive
COc1ccc(Cl)cc1NC(=O)NCc1ccc2c(c1)OCO2	dFosB act-1 62 | dFosB act-2 inactive
COc1cc(F)ccc1S(=O)(=O)N1CCN(C23CC4CC(CC(C4)C2)C3)CC1	none
N#CCCN(C(=O)COC(=O)CCc1ccccc1)c1ccccc1	none
O=C(N/N=C/c1cccnc1)c1cc2c(ccc3ccccc32)o1	dFosB act-1 32 | dFosB act-2 inactive
O=C(CCn1c(=S)[nH]c2cc3c(cc2c1=O)OCO3)NCc1cccc(Cl)c1	dFosB act-1 21.0 | dFosB act-2 inactive
O=C(Nc1cccnc1Cl)c1cc(-c2ccc(O)cc2)on1	dFosB act-1 29 | dFosB act-2 inactive
CN(C)c1ccc(C=NNc2nc3c([nH]2)c(=O)n(C)c(=O)n3C)cc1	none
Cc1ccc(OCCC(=O)OC(C)C(=O)NC2CC2)cc1 (stereo not drawn)	none
O=[N+]([O-])c1ccc2[nH]c3nc4ccccc4nc3c2c1	dFosB act-1 38 | dFosB act-2 inactive
COc1cc(C(=O)Nc2ccc3c(c2)OCO3)ccc1OCc1c(C)noc1C	none (no result: CAL PDZ FP-2)
CCCCn1c(N)c(N(CC(C)C)C(=O)c2cccc(S(=O)(=O)N3CCCCCC3)c2)c(=O)[nH]c1=O	dFosB act-1 39 (no result: CAL PDZ FP-2) | dFosB act-2 inactive
CCC(C)[C@H](NC(=O)[C@@H]1CSC2c3ccccc3C(=O)N21)C(=O)N1CCCCC1 (stereo partly drawn)	none
Cc1ncc([N+](=O)[O-])n1Cc1ccc(Br)cc1	none
